The source made the active and inactive calls. The calls are words filed in the database; no cut-off is given here.
Key:
Type in all cases: cell-based
[1] = molecular target: T1, Inhibitor of nuclear factor kappa-B kinase subunit beta (Mus musculus) (UniProt O88351); test: Inhibition of IKKbeta in C57BL/6 mouse BMDM cells assessed as inhibition of TNFalpha-induced phosphorylation at 25 uM after 5 mins by Western blot analysis
T1 sequence (whole entry): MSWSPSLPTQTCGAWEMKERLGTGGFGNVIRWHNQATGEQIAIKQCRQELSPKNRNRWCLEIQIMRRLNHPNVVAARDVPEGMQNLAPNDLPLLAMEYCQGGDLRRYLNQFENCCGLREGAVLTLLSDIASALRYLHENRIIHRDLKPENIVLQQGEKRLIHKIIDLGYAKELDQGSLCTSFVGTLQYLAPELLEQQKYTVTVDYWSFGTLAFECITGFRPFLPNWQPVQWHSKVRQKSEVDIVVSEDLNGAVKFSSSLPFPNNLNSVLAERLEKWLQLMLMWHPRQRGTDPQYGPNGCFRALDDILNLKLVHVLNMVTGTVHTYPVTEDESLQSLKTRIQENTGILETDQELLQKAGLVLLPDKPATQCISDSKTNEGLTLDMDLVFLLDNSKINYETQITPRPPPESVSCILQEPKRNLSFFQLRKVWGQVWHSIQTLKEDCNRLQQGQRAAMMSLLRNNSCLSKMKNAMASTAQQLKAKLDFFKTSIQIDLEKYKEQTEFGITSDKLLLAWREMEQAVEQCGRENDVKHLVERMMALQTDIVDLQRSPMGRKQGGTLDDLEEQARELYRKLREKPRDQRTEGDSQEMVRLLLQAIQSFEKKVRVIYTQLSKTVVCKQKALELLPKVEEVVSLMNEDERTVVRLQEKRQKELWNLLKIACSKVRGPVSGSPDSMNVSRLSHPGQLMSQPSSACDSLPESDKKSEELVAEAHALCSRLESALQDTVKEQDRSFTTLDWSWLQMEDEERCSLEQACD
In short: (§1)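 C57BL/6 marrow-derived macrophages were cultured in 70% growth medium/30% L929-conditioned medium and refreshed 12-14 h before stimulation. Stimuli were TNF 40 ng/ml or LPS 100 ng/ml, ± compound at 25 μM from a 200x DMSO stock. Western blots tracked IKK, p38, IκBα and phospho-RelA. Results from three independent experiments were quantitated and normalized.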

[2] = molecular target: T2, Toll-like receptor 9 (Mus musculus) (UniProt Q9EQU3); test: Inhibition of MyD88 recruitment to TLR9 in C57BL/6 mouse BMDM cells assessed as inhibition of CpG-induced IkappaBalpha degradation up to 90 mins by Western blot analysis
T2 sequence (whole entry): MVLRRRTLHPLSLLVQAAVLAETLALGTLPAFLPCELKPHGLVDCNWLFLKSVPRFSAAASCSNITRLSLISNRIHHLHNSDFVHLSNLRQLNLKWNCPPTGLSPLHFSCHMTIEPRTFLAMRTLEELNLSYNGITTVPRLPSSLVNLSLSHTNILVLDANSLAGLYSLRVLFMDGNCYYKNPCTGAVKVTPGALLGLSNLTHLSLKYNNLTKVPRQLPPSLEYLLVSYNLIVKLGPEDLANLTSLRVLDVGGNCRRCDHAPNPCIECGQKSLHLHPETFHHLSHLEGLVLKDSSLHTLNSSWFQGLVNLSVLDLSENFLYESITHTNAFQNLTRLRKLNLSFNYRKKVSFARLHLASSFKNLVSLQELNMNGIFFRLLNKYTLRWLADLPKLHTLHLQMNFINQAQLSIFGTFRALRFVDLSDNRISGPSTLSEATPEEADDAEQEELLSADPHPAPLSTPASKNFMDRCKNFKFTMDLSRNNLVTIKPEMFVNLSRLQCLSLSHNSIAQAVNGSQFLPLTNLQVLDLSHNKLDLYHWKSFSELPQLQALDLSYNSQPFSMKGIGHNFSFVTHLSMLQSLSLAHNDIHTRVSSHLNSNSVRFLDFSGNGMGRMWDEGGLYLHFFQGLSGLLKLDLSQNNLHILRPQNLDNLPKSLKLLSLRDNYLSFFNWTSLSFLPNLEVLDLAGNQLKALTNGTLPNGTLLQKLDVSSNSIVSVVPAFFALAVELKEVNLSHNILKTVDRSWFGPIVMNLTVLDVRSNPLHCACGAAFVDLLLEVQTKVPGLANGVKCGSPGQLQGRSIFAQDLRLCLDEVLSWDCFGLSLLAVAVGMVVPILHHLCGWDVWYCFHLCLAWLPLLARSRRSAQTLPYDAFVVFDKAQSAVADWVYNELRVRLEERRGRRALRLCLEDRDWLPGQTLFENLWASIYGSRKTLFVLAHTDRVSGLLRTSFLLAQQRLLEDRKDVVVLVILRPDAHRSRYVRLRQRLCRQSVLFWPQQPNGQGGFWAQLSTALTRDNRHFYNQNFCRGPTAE
In short: (§2)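 Bone marrow macrophages from C57BL/6 mice, grown in 70% growth medium (DMEM, 10% FBS) plus 30% L929-conditioned medium and given fresh medium 12-14 h before stimulation. Stimuli: IL-1 40 ng/ml, HKSA ~10^8 cfu/ml, pI:pC 50 μg/ml or CpG 10 μg/ml, ± compound at 10 μM (final) added from a 200x DMSO stock. IκBα and p38 profiled by immunoblot. Three independent experiments, quantitated and normalized.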

[3] = molecular target: T1, Inhibitor of nuclear factor kappa-B kinase subunit beta (Mus musculus); test: Inhibition of IKKbeta in C57BL/6 mouse BMDM cells assessed as inhibition of TNFalpha-induced RelA phosphorylation at 25 uM after 5 mins by Western blot analysis; in short: as §1
[4] = molecular target: Toll-like receptor 2 (Mus musculus) (UniProt Q9QUN7); test: Inhibition of MyD88 recruitment to TLR2 in C57BL/6 mouse BMDM cells assessed as inhibition of HKSA-induced IkappaBalpha degradation up to 90 mins by Western blot analysis; in short: as §2
[5] = molecular target: T1, Inhibitor of nuclear factor kappa-B kinase subunit beta (Mus musculus); test: Inhibition of IKKbeta in C57BL/6 mouse BMDM cells assessed as inhibition of LPS-induced IkappaBalpha degradation at 50 uM up to 90 mins by Western blot analysis

Sequence of Toll-like receptor 2 (Mus musculus) (Q9QUN7 whole entry): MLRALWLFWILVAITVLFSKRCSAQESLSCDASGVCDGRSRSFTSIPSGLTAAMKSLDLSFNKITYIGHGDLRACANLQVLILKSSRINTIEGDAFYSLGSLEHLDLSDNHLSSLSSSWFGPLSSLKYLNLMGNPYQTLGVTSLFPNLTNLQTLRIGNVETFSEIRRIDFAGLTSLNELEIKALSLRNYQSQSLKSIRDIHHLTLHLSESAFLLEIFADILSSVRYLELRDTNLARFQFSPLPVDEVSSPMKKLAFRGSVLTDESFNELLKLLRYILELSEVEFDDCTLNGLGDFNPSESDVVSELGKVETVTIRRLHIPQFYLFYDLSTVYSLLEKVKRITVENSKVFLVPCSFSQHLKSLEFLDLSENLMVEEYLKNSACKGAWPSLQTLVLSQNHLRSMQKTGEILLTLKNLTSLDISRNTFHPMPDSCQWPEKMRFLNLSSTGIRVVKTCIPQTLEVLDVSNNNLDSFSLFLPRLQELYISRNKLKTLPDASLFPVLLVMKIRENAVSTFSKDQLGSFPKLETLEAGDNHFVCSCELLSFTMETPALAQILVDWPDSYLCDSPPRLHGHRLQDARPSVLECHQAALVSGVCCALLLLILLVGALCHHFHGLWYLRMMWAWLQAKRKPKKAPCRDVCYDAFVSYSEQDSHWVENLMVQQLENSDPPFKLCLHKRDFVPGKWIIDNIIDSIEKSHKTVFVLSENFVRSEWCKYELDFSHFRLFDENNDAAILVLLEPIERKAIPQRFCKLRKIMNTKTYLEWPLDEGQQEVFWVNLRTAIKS

inhibition [1] | inhibition [2] | inhibition [3] | inhibition [4] | inhibition (active/not active) [5] | Structure (SMILES)
inactive | Active | inactive | Active | inactive | O=C(CCCCCN1C(=O)CCC1=O)Oc1ccc2cc(C(C(=O)NCc3ccccc3)N(C(=O)Cc3ccc4c(c3)OCO4)C3CC3)ccc2c1 (stereo not given)
inactive | Active | inactive | Active | Active | O=C(CCCCCN1C(=O)C=CC1=O)Oc1ccc2cc(C(C(=O)NCc3ccccc3)N(C(=O)Cc3ccc4c(c3)OCO4)C3CC3)ccc2c1 (stereo not given)
inactive | Active | inactive | Active | Active | O=C(CCCCCCCC(=O)ON1C(=O)CCC1=O)Oc1ccc2cc(C(C(=O)NCc3ccccc3)N(C(=O)Cc3ccc4c(c3)OCO4)C3CC3)ccc2c1 (stereo not given)
